# Laboratory results taken from PMC7383892 (Epilepsia, 2020).
# Entries after “also recorded” stand apart in the source; their conditions may differ. Where two headings read alike, the source gives them in different places. Marks after values point to notes of the source that are not given here.
# Columns and labels:
# [1] = tested on: photosensitive epilepsy; conditions: cited from earlier work
# [2] = tested on: Lennox–Gastaut syndrome; conditions: stable dosages over a 3-year period; cited from earlier work
# [3] = molecular target: human recombinant GABAA receptor α4β2γ2 (Homo sapiens, UniProt P18507+P48169); experiment: Two-electrode voltage clamp in Xenopus oocytes, α4β2γ2; format: cell-based; conditions: TEVC; for Potentiation of the GABA (EC20) response on α4β2γ2 receptors: oocytes, Padsevonil 10 and 30 µmol/L, Ro 15-4513 1 µmol/L
# human recombinant GABAA receptor α4β2γ2, sequence (P48169 36-554): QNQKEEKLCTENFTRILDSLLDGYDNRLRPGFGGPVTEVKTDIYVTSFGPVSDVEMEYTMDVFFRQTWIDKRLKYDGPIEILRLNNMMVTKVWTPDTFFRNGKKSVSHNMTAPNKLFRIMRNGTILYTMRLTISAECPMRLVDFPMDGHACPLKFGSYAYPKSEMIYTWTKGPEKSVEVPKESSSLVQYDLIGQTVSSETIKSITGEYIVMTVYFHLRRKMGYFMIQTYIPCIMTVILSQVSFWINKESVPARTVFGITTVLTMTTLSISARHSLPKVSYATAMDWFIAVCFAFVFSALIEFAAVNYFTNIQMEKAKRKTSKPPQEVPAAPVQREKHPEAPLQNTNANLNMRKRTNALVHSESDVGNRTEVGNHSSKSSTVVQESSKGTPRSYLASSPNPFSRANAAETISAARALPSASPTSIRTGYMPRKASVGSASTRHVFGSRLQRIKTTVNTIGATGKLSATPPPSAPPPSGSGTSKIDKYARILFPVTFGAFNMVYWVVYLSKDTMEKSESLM
# human recombinant GABAA receptor α4β2γ2, sequence (P47870 25-512 partner limits assumed): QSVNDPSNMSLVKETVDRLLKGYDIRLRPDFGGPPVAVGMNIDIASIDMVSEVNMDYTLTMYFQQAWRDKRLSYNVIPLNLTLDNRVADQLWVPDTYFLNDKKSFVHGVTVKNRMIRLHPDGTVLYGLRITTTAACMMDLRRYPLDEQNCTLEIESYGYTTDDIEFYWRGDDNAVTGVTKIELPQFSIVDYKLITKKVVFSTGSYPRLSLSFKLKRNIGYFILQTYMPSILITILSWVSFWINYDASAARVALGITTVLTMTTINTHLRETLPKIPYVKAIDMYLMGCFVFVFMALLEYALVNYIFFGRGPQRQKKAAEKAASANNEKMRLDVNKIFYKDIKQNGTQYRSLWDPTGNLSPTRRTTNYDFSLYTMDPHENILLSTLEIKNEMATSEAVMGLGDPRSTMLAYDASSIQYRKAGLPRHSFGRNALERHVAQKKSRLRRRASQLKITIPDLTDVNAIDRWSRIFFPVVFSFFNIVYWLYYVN
# human recombinant GABAA receptor α4β2γ2, sequence (P18507 40-475): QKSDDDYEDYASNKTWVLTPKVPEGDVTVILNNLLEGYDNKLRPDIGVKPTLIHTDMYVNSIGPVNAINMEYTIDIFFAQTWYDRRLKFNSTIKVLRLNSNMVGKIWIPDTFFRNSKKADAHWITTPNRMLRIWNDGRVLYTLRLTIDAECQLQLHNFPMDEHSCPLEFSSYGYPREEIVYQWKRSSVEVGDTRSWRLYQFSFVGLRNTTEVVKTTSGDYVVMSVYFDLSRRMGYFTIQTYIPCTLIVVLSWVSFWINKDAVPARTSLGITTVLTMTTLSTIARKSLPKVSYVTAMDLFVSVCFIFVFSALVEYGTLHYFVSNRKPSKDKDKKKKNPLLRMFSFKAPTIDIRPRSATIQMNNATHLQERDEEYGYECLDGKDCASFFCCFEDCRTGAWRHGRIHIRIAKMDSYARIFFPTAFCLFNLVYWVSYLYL
# In short: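 Human recombinant receptors expressed in Xenopus oocytes; automated two-electrode voltage clamp at −60 mV in frog Ringer (115 mM NaCl, 2.5 mM KCl, 1.8 mM CaCl₂, 10 mM HEPES, pH 7.2). Two 20 s GABA (EC₂₀) control applications 6 min apart; test compound pre-incubated 6 min, then co-applied with GABA for 20 s. Potentiation is I(GABA+drug)/I(GABA); EC50 from sigmoidal nonlinear fit.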
# [4] = molecular target: B isoform of SV2 proteins; conditions: cited from earlier work
# [5] = tested on: SV2A; conditions: cited from earlier work
# [6] = molecular target: recombinant GABAARs, benzodiazepine (BZD) binding site; conditions: cited from earlier work
# [7] = tested on: BZD site of GABAARs; conditions: cited from earlier work
# [8] = molecular target: human recombinant GABAA receptor α5β2γ2 (Homo sapiens, UniProt P18507+P31644); experiment: Two-electrode voltage clamp in Xenopus oocytes, α5β2γ2; format: cell-based; conditions: for Function relative efficacy, normalized toward chlordiazepoxide (10 µmol/L): Padsevonil 10 µmol/L, GABA EC20, TEVC, α5β2γ2
# human recombinant GABAA receptor α5β2γ2, sequence (P31644 32-462): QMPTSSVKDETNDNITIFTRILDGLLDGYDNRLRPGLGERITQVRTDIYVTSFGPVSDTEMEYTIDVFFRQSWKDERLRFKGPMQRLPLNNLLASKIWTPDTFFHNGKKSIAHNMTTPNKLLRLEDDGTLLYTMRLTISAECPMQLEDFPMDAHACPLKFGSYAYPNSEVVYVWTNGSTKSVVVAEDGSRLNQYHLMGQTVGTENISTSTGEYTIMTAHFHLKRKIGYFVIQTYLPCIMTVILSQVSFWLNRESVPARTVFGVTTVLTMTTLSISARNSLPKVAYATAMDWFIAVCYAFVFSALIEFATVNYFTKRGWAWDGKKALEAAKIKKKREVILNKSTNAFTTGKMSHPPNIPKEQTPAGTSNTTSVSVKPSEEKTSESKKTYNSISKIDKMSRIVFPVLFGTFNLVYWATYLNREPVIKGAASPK
# human recombinant GABAA receptor α5β2γ2, sequence (P47870 25-512 partner limits assumed): as the sequence (P47870 25-512 partner limits assumed) above
# human recombinant GABAA receptor α5β2γ2, sequence (P18507 40-475): as the sequence (P18507 40-475) above
# In short: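 Human α5β2γ2 receptors expressed in oocytes. GABA (EC₂₀) was applied twice for 20 s, 6 min apart, as control. Test compound (1 nmol/L–30 µmol/L) was preincubated 6 min, then co-applied with GABA for 20 s. EC₅₀ came from a sigmoidal fit of data normalized to maximal potentiation. Efficacy at 10 µmol/L was normalized to chlordiazepoxide 10 µmol/L. Mean ± SEM, n = 6–26.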
# [9] = tested on: treatment-resistant focal epilepsy; conditions: Phase IIa proof-of-concept trial; cited from earlier work
# [10] = molecular target: human recombinant GABAA receptor α2β2γ2 (Homo sapiens, UniProt P18507+P47869); experiment: Two-electrode voltage clamp in Xenopus oocytes, α2β2γ2; format: cell-based; conditions: for Function relative efficacy, normalized toward chlordiazepoxide (10 µmol/L): Padsevonil 10 µmol/L, GABA EC20, TEVC, α2β2γ2
# human recombinant GABAA receptor α2β2γ2, sequence (P47869 29-451): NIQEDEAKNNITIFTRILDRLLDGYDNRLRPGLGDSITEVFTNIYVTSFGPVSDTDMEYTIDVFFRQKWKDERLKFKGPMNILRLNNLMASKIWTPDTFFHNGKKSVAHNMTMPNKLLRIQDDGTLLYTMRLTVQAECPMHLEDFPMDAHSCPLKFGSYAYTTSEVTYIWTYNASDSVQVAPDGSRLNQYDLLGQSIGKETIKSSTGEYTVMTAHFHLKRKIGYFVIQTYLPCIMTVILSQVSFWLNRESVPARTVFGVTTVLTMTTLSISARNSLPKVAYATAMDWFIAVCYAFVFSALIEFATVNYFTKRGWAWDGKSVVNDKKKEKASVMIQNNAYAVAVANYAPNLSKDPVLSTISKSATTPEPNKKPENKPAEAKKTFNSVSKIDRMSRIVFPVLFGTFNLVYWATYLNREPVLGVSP
# human recombinant GABAA receptor α2β2γ2, sequence (P47870 25-512 partner limits assumed): as the sequence (P47870 25-512 partner limits assumed) above
# human recombinant GABAA receptor α2β2γ2, sequence (P18507 40-475): as the sequence (P18507 40-475) above
# [11] = molecular target: human recombinant GABAA receptor α1β2γ2 (Homo sapiens, UniProt P14867+P18507); experiment: Two-electrode voltage clamp in Xenopus oocytes, α1β2γ2; format: cell-based; conditions: for Function relative efficacy, normalized toward chlordiazepoxide (10 µmol/L): Padsevonil 10 µmol/L, GABA EC20, TEVC, α1β2γ2
# human recombinant GABAA receptor α1β2γ2, sequence (P14867 28-456): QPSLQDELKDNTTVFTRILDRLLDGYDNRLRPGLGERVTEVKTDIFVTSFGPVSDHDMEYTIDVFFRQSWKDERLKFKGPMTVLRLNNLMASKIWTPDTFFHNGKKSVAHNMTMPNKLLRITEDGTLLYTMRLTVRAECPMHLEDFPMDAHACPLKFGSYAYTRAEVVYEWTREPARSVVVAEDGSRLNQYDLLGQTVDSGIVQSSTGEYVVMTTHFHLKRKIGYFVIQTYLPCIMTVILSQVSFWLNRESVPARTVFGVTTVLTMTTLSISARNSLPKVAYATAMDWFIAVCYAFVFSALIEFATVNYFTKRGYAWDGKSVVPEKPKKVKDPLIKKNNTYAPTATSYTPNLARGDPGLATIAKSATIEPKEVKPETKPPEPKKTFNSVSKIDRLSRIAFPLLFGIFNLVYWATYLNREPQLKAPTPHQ
# human recombinant GABAA receptor α1β2γ2, sequence (P47870 25-512 partner limits assumed): as the sequence (P47870 25-512 partner limits assumed) above
# human recombinant GABAA receptor α1β2γ2, sequence (P18507 40-475): as the sequence (P18507 40-475) above
# [12] = tested on: PTZ-induced clonic seizures; conditions: repeated = twice daily for 4 consecutive days; cited from earlier work
# [13] = tested on: SV2A; conditions: cited from earlier work; remark: listed apart in the source
# [14] = tested on: native GABAARs in cultured rat primary cortical neurons; format: cell-based; conditions: manual patch clamp, rat primary neuronal cultures, GABA at EC20 as printed
# [15] = molecular target: C isoform of SV2 proteins; conditions: cited from earlier work
# [16] = molecular target: human recombinant GABAA receptor α3β2γ2 (Homo sapiens, UniProt P18507+P34903); experiment: Two-electrode voltage clamp in Xenopus oocytes, α3β2γ2; format: cell-based; conditions: for Function relative efficacy, normalized toward chlordiazepoxide (10 µmol/L): Padsevonil 10 µmol/L, GABA EC20, TEVC, α3β2γ2
# human recombinant GABAA receptor α3β2γ2, sequence (P34903 29-492): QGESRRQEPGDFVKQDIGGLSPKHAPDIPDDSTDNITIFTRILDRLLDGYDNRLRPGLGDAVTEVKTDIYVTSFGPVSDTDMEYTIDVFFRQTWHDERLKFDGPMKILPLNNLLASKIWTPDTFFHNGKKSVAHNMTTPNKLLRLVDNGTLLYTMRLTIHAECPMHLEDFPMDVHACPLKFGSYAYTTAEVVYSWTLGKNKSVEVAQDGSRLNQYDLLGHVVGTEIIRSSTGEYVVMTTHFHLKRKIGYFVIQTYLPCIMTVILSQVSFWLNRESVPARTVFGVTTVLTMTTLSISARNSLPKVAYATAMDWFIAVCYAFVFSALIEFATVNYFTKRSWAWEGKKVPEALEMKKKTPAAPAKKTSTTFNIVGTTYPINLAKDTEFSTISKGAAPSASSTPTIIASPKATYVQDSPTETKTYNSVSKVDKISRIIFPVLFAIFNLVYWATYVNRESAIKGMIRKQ
# human recombinant GABAA receptor α3β2γ2, sequence (P47870 25-512 partner limits assumed): as the sequence (P47870 25-512 partner limits assumed) above
# human recombinant GABAA receptor α3β2γ2, sequence (P18507 40-475): as the sequence (P18507 40-475) above
# [17] = molecular target: recombinant human GABAARs (α1β2γ2) (Homo sapiens, UniProt P14867+P18507); format: cell-based; conditions: for Function relative efficacy, normalized toward zolpidem (1 µmol/L): Padsevonil 10 µmol/L; for Cl− currents evoked in the absence of GABA: no GABA, concentrations up to 30 µmol/L
# recombinant human GABAARs (α1β2γ2), sequence (P14867 28-456): as the sequence (P14867 28-456) above
# recombinant human GABAARs (α1β2γ2), sequence (P47870 25-512 partner limits assumed): as the sequence (P47870 25-512 partner limits assumed) above
# recombinant human GABAARs (α1β2γ2), sequence (P18507 40-475): as the sequence (P18507 40-475) above
structure (smiles),measurement,setting,value
COCc1c(C(=O)OC(C)C)ncc2[nH]c3ccc(OCc4ccccc4)cc3c12 [Abecarnil],Clinical efficacy / tolerance development,[1],without development of tolerance
CN1C(=O)CC(=O)N(c2ccccc2)c2cc(Cl)ccc21 [Clobazam],Seizure control / tolerance development,[2],sustained seizure control
"COCc1nn2c(CN3C[C@@H](CC(F)(F)Cl)CC3=O)c(C(F)(F)F)nc2s1 [Padsevonil, (4R)‐4‐(2‐chloro‐2,2‐difluoroethyl)‐1‐{[2‐(methoxymethyl)‐6‐(trifluoromethyl)imidazo[2,1‐b][1,3,4]thiadiazol‐5‐yl]methyl}pyrrolidin‐2‐one]",Potentiation of the GABA (EC20) response on α4β2γ2 receptors,[3],did not potentiate; also recorded: does not activate
same,Potentiation of the GABA (EC20) response on α4β2γ2 receptors,[3]; listed as padsevonil,no activity was observed
same,"Function EC50, potentiation of GABA EC20",[3]; α4β2γ2 in Xenopus oocytes,No potentiation
same,pKi SV2B,[4],7.9
same,Dissociation kinetics from SV2A,[5]; compared with LEV and BRV,significantly slower dissociation kinetics
same,Affinity for SV2A relative to LEV,[5]; radioligand displacement,~2000 fold
same,Affinity for SV2A relative to brivaracetam (BRV),[5]; radioligand displacement,approximately 100 fold
same,pKi SV2A,[5]; radioligand displacement,8.5
same,pKi benzodiazepine (BZD) binding site,[6],6.4
same,BZD site occupancy ED50,"[7]; in vivo, mice",36 mg/kg
same,Occupancy on GABAARs at doses highly active in models of drug-resistant epilepsy,[7]; nonclinical studies,< 20%
same,EC50,[8],281 ± 73 nM
same,"Function relative efficacy, normalized toward chlordiazepoxide (10 µmol/L)",[8],41 ± 10 (n = 10) ^b %
same,"Function relative efficacy, normalized toward chlordiazepoxide (10 µmol/L)",[8]; listed as padsevonil,41%
same,Clinical efficacy,[9],robust efficacy
same,EC50,[10],1740 ± 258 nM
same,"Function relative efficacy, normalized toward chlordiazepoxide (10 µmol/L)",[10],26 ± 4 (n = 13) ^b %
same,"Function relative efficacy, normalized toward chlordiazepoxide (10 µmol/L)",[10]; listed as padsevonil,26%
same,EC50,[11],295 nM
same,"Function relative efficacy, normalized toward chlordiazepoxide (10 µmol/L)",[11],60 ± 6%
same,"Function relative efficacy, normalized toward chlordiazepoxide (10 µmol/L)",[11]; listed as padsevonil,60%
same,Higher potency for receptors with α1 or α5 subunits than for those with α2 or α3 subunits,"[11]; TEVC, oocytes, α1/α5 versus α2/α3",approximately sixfold
same,Tolerance: increase of PTZ seizure threshold after acute versus repeated dosing,[12],tolerance was not developed
same,SV2A occupancy ED50,"[13]; in vivo, mice",0.2 mg/kg
same,SV2A occupancy at doses highly active in models of drug-resistant epilepsy,[13]; nonclinical studies,> 95%
same,"pEC50, potentiation of neuronal GABAAR activity",[14],6.68
same,pKi SV2C,[15],8.5
same,EC50,[16],2090 ± 227 nM
same,"Function relative efficacy, normalized toward chlordiazepoxide (10 µmol/L)",[16],56 ± 6 (n = 18) ^b %
same,"Function relative efficacy, normalized toward chlordiazepoxide (10 µmol/L)",[16]; listed as padsevonil,56%
same,EC50,[17],138 ± 29 nM
same,Effect on maximal activation of the receptor,"[17]; GABA 30 µmol/L (EC90), data not shown",does not overstimulate the receptor
same,Potentiation of the GABA (agonist) response,"[17]; GABA at EC20 set to 100%, patch clamp, human α1β2γ2 in CHO",167%
same,"Function relative efficacy, normalized toward zolpidem (1 µmol/L)","[17]; GABA EC20, patch clamp, same cell",41 ± 4%
same,"Function relative efficacy, normalized toward zolpidem (1 µmol/L)","[17]; GABA EC20, patch clamp, same cell, listed as padsevonil",41%
same,"Relative efficacy, GABA EC20 response as % of that of zolpidem (1 µmol/L)","[17]; Padsevonil 30 µmol/L, GABA EC20, patch clamp, same cell",35%
same,Cl− currents evoked in the absence of GABA,[17],did not elicit
same,Cl− currents evoked in the absence of GABA,[17]; listed as padsevonil,did not evoke
"CCOC(=O)c1ncn2c1CN(C)C(=O)c1cc(N=[N+]=[N-])ccc1-2 [Ro 15‐4513, reference compound]",Potentiation of the GABA (EC20) response on α4β2γ2 receptors,[3],potentiated
"Cc1ccc(-c2nc3ccc(C)cn3c2CC(=O)N(C)C)cc1 [zolpidem, Zolpidem, reference compound]",Potentiation of the GABA (EC20) response on α4β2γ2 receptors,[3],insensitive
